Experimental findings from publication PMC3273716 (European Journal of Medicinal Chemistry, 2011) are described below.

Where two headings read alike, the source gives them in different places.

This assay deals with P. carinii. In words: ATP bioassay, anti-Pneumocystis activity. It is filed as cell-based, Pneumocystis carinii. The conditions noted are these: for IC50: Pneumocystis carinii. The method, boiled down:
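Rat-lung P. carinii (male CD rats, methylprednisolone-immunosuppressed), cryopreserved, thawed, held at 5 × 10^7 nuclei/ml in RPMI-1640 + 20% calf serum, 37 °C, 5% CO2. Screen at 100 µg/ml; titrated if ATP fell ≥50%. Luciferin-luciferase ATP at 6, 24, 48, 72 h. Triplicate wells, 3 assays, 2 batches. Ampicillin 10 µg/ml and pentamidine 1 µg/ml controls. IC50: linear regression, % ATP decrease vs log concentration.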

Where [1] appears, read: 72 h, read-out: IC50 (µg/ml) ± SD for P. carinii.

For the compound `CN(CCOc1ccc(C(=N)N)cc1)CCOc1ccc(C(=N)N)cc1.Cl.Cl` [compound 1, 1,5-Bis(4-amidinophenoxy)-N-methyl-3-azapentane trihydrochloride], the IC50 under setting [1] came to 0.82 ± 0.44 µg/mL and the IC50 (read-out: Activity ranking) lay in the range of 0.1 to 0.99 µg/mL.
For `COc1cc(C(=N)N)ccc1OCCN(C)CCOc1ccc(C(=N)N)cc1OC.Cl.Cl` [compound 2, 1,5-Bis(4-amidino-2-methoxyphenoxy)-N-methyl-3-azapentane] the same measures were 2.1 ± 1.24 µg/mL and 1 to 9.99 µg/mL.
For `COc1cc(C(=N)N)cc(OC)c1OCCN(C)CCOc1c(OC)cc(C(=N)N)cc1OC.Cl.Cl` [compound 3, 1,5-Bis(4-amidino-2,6-dimethoxyphenoxy)-N-methyl-3-azapentane trihydrochloride] the same measures were 45.2 ± 16.9 µg/mL and 10 to 49.9 µg/mL.
For the compound `CN(CCCCCN(C)c1ccc(C(=N)N)cc1)c1ccc(C(=N)N)cc1.Cl.Cl` [compound 4], the IC50 runs as follows: under setting [1], 1.02 ± 0.51 µg/mL; (read-out: Activity ranking) 1 to 9.99 µg/mL.
As to `Cl.Cl.N=C(N)c1ccc(NCCOCCNc2ccc(C(=N)N)cc2)cc1` [compound 5], the IC50 runs as follows: under setting [1], 0.47 ± 0.09 µg/mL; (read-out: Activity ranking) 0.1 to 0.99 µg/mL.
On to `Cl.Cl.N=C(N)c1ccc(OCCOCCOc2ccc(C(=N)N)cc2)cc1` [compound 6], for which the IC50 is 0.96 ± 0.32 µg/mL under setting [1] and 0.1 to 0.99 µg/mL (read-out: Activity ranking).
In the case of `COc1cc(C(=N)N)ccc1OCCOCCOc1ccc(C(=N)N)cc1OC.Cl.Cl` [compound 7, 1,5-Bis(4-amidino-2-methoxyphenoxy)-3-oxapentane dihydrochloride], the IC50 by setting is: under setting [1], 2 ± 1.65 µg/mL; (read-out: Activity ranking) 1 to 9.99 µg/mL.
For `COc1cc(C(=N)N)cc(OC)c1OCCOCCOc1c(OC)cc(C(=N)N)cc1OC.Cl.Cl` [compound 8, 1,5-Bis(4-amidino-2,6-dimethoxyphenoxy)-3-oxapentane dihydrochloride], in that order: 7.66 ± 1.67 µg/mL and 1 to 9.99 µg/mL.
On to `COc1cc(C(=N)N)cc(OC)c1OCCCCCOc1c(OC)cc(C(=N)N)cc1OC.Cl.Cl` [compound 9, 1,5-Bis(4-amidino-2,6-dimethoxyphenoxy)pentane dihydrochloride], for which the IC50 is 1.68 ± 0.37 µg/mL under setting [1] and 1 to 9.99 µg/mL (read-out: Activity ranking).
For `Cl.Cl.N=C(N)c1ccc(OCCSCCOc2ccc(C(=N)N)cc2)cc1` [compound 10, 1,5-Bis(4-amidinophenoxy)-3-thiapentane dihydrochloride] the same measures were 0.52 ± 0.04 µg/mL and 0.1 to 0.99 µg/mL.
Regarding `Cl.Cl.N=C(N)c1ccc(OCCN(CCOc2ccc(C(=N)N)cc2)S(=O)(=O)c2ccccc2)cc1` [compound 11, N,N-Bis[2(4-amidinophenoxy)ethyl]benzenesulfonamide dihydrochloride], the IC50 by setting is: under setting [1], 0.81 ± 0.12 µg/mL; (read-out: Activity ranking) 0.1 to 0.99 µg/mL. Further, the Activity ranking result (ranking based on IC50 in µg/ml) is listed as “marked”.
Regarding `COc1cc(C(=N)N)ccc1OCCN(CCOc1ccc(C(=N)N)cc1OC)S(=O)(=O)c1ccccc1.Cl.Cl` [compound 12, N,N-Bis[2(4-amidino-2-methoxyphenoxy)ethyl]benzenesulfonamide dihydrochloride], the IC50 was 1.8 ± 0.76 µg/mL under setting [1] and 1 to 9.99 µg/mL (read-out: Activity ranking).
For the compound `COc1cc(C(=N)N)cc(OC)c1OCCN(CCOc1c(OC)cc(C(=N)N)cc1OC)S(=O)(=O)c1ccccc1.Cl.Cl` [compound 13, N,N-Bis[2(4-amidino-2,6-dimethoxyphenoxy)ethyl]-benzenesulfonamide], the IC50 by setting is: under setting [1], 3.13 ± 0.99 µg/mL; (read-out: Activity ranking) 1 to 9.99 µg/mL.
As for `COc1cc(C(=N)N)ccc1OCCN(CCOc1ccc(C(=N)N)cc1OC)S(=O)(=O)c1ccc(NC(C)=O)cc1.Cl.Cl` [compound 15, N,N-Bis[2(4-amidino-2-methoxyphenoxy)ethyl]-4-acetamidobenzenesulfonamide], the IC50 reads like this: under setting [1], 2.59 ± 0.83 µg/mL; (read-out: Activity ranking) 1 to 9.99 µg/mL.
Consider `COc1cc(C(=N)N)cc(OC)c1OCCN(CCOc1c(OC)cc(C(=N)N)cc1OC)S(=O)(=O)c1ccc(N)cc1.Cl.Cl` [compound 16], for which the IC50 under setting [1] is 3.24 ± 0.88 µg/mL and the IC50 (read-out: Activity ranking) is 1 to 9.99 µg/mL.
For `Cl.Cl.N=C(N)c1ccc(C(=O)NCCCNC(=O)c2ccc(C(=N)N)cc2)cc1` [compound 17, N,N’-Propane-1,3-diylbis(4-amidinobenzamide) dihydrochloride] the same measures were 1.53 ± 0.9 µg/mL and 1 to 9.99 µg/mL.
For `Cl.Cl.N=C(N)c1ccc(C(=O)NCCCCNC(=O)c2ccc(C(=N)N)cc2)cc1` [compound 18, N,N’-Butane-1,4-diylbis(4-amidinobenzamide) dihydrochloride], in that order: 1.85 ± 0.01 µg/mL and 1 to 9.99 µg/mL.
Take `Cl.Cl.N=C(N)c1ccc(C(=O)NCCCCCNC(=O)c2ccc(C(=N)N)cc2)cc1` [compound 19, N,N’-Pentane-1,5-diylbis(4-amidinobenzamide) dihydrochloride]: the IC50 reads like this: under setting [1], 7.4 ± 0.22 µg/mL; (read-out: Activity ranking) 1 to 9.99 µg/mL.
As to `Cl.Cl.N=C(N)c1ccc(C(=O)NCCCCCCNC(=O)c2ccc(C(=N)N)cc2)cc1` [compound 20, N,N’-Hexane-1,6-diylbis(4-amidinobenzamide) dihydrochloride], the IC50 runs as follows: under setting [1], 4.9 ± 1.2 µg/mL; (read-out: Activity ranking) 1 to 9.99 µg/mL.
In the case of `N=C(N)c1ccc(OCCCCCOc2ccc(C(=N)N)cc2)cc1` [pentamidine, reference compound], the IC50 reads like this: (72 h) 500 nM; under setting [1], 0.3 µg/mL.
